# Screens from PubChem.
# SIAE primary – blocks human sialic acid acetylesterase; Q9HAT2; SIAE FP-Rh probe binding, fluorescence polarization; inhibition, % at 9.66 µM; 0.69% of 370,000 active;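 active = inhibition above a cutoff: mean of compounds within the control limits plus 3 SD of those, cut at about 17% in these data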
# TCR CD3 inh – blocks the human TCR-CD3 interaction; TAMRA-labeled TCR probe fluorescence, biochemical; inhibition, % at 9.4 µM; 0.37% of 360,000 active; in the data active = inhibition above about 19%;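 also: recombinant mutant TCR 2C K166C tagged with TAMRA read by polarization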
# ABHD4 inh – inhibitors of mouse ABHD4. Q8VD66. purified mABHD4, FP-Rh probe fluorescence polarization. inhibition, % at 8.92 µM. 0.54% of 370,000 active. AID 720543;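 active = inhibition exceeding the mean over every tested compound plus 3 SD, cut at about 30% in these data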
#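 Test system: mABHD4 protein | Buffer or medium: HEPES pH 7.0 buffer, 150 mM NaCl, 0.01% Pluronic F-127 | Probe or stimulus: FP-Rh fluorescent activity-based probe, added after compound pre-incubation | Timing: Pre-incubation 45 min, probe exposure 60 min, at 25 °C | Technique: Fluorescence polarization, excitation 525 nm, emission 598 nm, BODIPY TMR filters | Repeats: Single well per compound (singlicate)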
# PRMT1 inh – PRMT1 (human) inhibition, primary screen; AID 652257; inhibition, % at 2.79 µM; 1.3% of 370,000 active; recombinant PRMT1, activity-based probe fluorescence polarization;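 active = inhibition above about 21% made by adding two undisclosed values, limit read from the data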
# Target sequence (Q99873 whole entry, looked up): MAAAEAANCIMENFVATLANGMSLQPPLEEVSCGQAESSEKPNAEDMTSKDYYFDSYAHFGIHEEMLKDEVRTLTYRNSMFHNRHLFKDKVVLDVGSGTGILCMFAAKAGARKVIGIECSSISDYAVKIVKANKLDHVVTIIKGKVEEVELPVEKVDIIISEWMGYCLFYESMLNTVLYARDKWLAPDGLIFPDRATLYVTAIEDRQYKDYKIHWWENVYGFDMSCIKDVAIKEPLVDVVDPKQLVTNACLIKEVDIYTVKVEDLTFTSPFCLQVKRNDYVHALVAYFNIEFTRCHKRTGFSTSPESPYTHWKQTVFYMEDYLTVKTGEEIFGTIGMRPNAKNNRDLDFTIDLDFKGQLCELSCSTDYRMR
# HTRA1 inh – inhibitors of human serine peptidase HTRA1; Q92743; recombinant HTRA1, FP-rhodamine activity-based probe, fluorescence polarization; inhibition, % at 5.96 µM; 0.5% of 340,000 active; AID 504803; in the data active = inhibition above about 36%
# A number is an active result; 0 = inactive; - = not tested or not shown. Sampled rows, rich in hits. Any-hit rate of the full collection: about 2.5%.
SMILES,SIAE primary,TCR CD3 inh,ABHD4 inh,PRMT1 inh,HTRA1 inh
O=[N+]([O-])c1ccc(S(=O)Cc2ccccc2)c([N+](=O)[O-])c1 (stereo unspecified),0,0,0,38,0
CC1=C(C(=O)OCc2ccccc2)N2C(=O)[C@@H](NC(=O)COc3ccccc3)[C@H]2SC1,0,0,0,0,0
Cc1ccc(S(=O)c2snnc2C)cc1 (stereo unspecified),0,0,0,0,0
COc1ccccc1NS(=O)(=O)c1cc(NC(=O)C2CCCC2)ccc1N1CCOCC1,0,0,0,23,0
O=C(OCc1ccc(CSc2nnc(-c3cccc4ccccc34)o2)cc1)c1ccc(F)cc1,0,-,0,0,-
CCN(CC)S(=O)(=O)c1ccc2c(c1)nc(SCn1nnc3ccccc3c1=O)n2CC,0,0,0,22,0
CCOc1ccc(N2C(=O)CC(N3CCOCC3)C2=O)cc1 (stereo unspecified),0,0,0,0,0
O=C(NCCO)C1(C(=O)C2CC2)CC(c2ccccn2)=NO1 (stereo unspecified),0,-,0,0,-
O=C(CC1C(=O)NCCN1Cc1cccc(C(F)(F)F)c1)NC1CCOCC1 (stereo unspecified),0,0,0,0,0
CC(=O)OCC1=C(C(=O)O)N2C(=O)C(NC(=O)CCn3nc(C)c(Cl)c3C)C2SC1 (stereo unspecified),0,0,0,24,0
O=C(O)c1cc(N/N=C/c2ccc(N3CCOCC3)s2)ccc1Cl,20.6,0,43.5,32.9,0
COc1ccc(NC2CC(=O)N(C(C)C)C2=O)cc1 (stereo unspecified),0,0,0,0,0
O=S(=O)(O)c1cc(O)ccc1O,0,0,0,0,0
CN(c1ncc(C(F)(F)F)cc1Cl)N1C(=O)c2cccc(N)c2C1=O,0,0,0,0,0
Cc1cccc(Nc2nc(-c3ccc(F)c(C)c3)cs2)n1,0,0,0,0,0
NC(Cc1ccc(O)cc1)C(=O)NN=Cc1ccccc1Cl (stereo unspecified),0,0,0,0,-
CCC[C@@H](CN1CCC[C@H]1CN1C(N)=NC[C@@H]1Cc1ccccc1)N1C[C@@H]([C@H](C)CC)N(CCCC2CCCC2)C1=N,-,-,-,-,0
Cc1ccc(C2NC(=S)N3C(c4ccc(C)cc4)NC(=S)N23)cc1 (stereo unspecified),0,0,0,22,0
Cc1ccc(S(=O)(=O)N2CCOCC2)cc1NC(=O)CSc1nc(N)cc(=O)[nH]1,0,0,0,23,0
COc1ccccc1NS(=O)(=O)c1cc(NC(=O)c2cccs2)ccc1N1CCCC1,0,0,0,23,0
c1ccc(Cn2ccc3ccc(-c4ccc5ccn(Cc6cccc(Oc7ccccc7)c6)c5c4)cc32)cc1,0,-,0,0,-
O=C(Nc1cccc(Cl)c1)OCCN1CCCC12CCC(c1ccccc1)CC2 (stereo unspecified),0,-,0,0,-
CCOC(=O)C1=C(C)n2c(s/c(=C3\C(=O)Nc4ccccc43)c2=O)=NC1c1ccc(OC)cc1 (stereo unspecified),0,0,0,24,0
CNc1nc(NCc2ccccc2)c2ccccc2n1,0,0,0,0,0
CCCCCC(=O)NC1CCCCN(Cc2ccc(C)cc2)C1=O (stereo unspecified),0,-,0,0,-
SMILES,SIAE primary,TCR CD3 inh,ABHD4 inh,PRMT1 inh,HTRA1 inh
CCOC(=O)N1CCN(c2cc(NCCC(=O)O)c3c4c(onc24)-c2ccccc2C3=O)CC1,-,-,-,-,40
O=C1C(Cl)=C(N2CCOCC2)C(=O)N1c1ccc(Br)cc1,0,0,0,25,0
Cc1ccc(C)c(-n2sc3ccc(F)cc3c2=O)c1,0,0,0,91,0
Nc1c(C(=O)NC2CC2)sc2nc3c(c(-c4ccco4)c12)CC/C3=C/c1ccco1,-,-,-,-,54
COC(=O)C1CN(C2CCCC2)CCS(=O)(=O)N1Cc1ccc(C(F)(F)F)cc1 (stereo unspecified),0,-,0,0,-
O=C(Cn1nnc2ccccc21)OCC(=O)c1ccc(Cl)c(Cl)c1,0,0,0,0,0
O=C1C=CC2(C=C1)O[C@H](Cc1ccccc1)[C@@H](Cc1ccccc1)O2,0,0,0,51,0
COc1ccccc1N1CCN(/N=C/c2cccc(O)c2)CC1,0,0,0,0,0
Cc1ccc(-n2c(CCC(=O)O)ccc2-c2cccs2)cc1,0,0,0,0,0
CCN(CC)c1ccc(NC2CC(=O)N(CCc3ccc(OC)cc3)C2=O)cc1 (stereo unspecified),0,0,0,0,54
COc1ccc(C(=O)CCN2CCc3cc(OC)c(OC)cc3C2)cc1,0,0,0,21.8,0
O=C(NC1CCCCN(Cc2cccc(Cl)c2)C1=O)c1cccc(F)c1 (stereo unspecified),0,-,0,0,-
Cc1cc(Cl)ccc1NC(=O)CN1C(=O)NC2(CCCC2)C1=O,0,0,0,0,0
